The source of these data is PMC6512341 (ACS chemical neuroscience, 2018).

A value given as a limit tells only on which side of the number the result lay.

One data set deals with MDCK-MDR1 cell line. Nature of the data set: Permeability studies in MDCK-MDR1 cells. The class given is in vitro ADME. The settings on record: MDCK-MDR1 cell line.
Data set [1] has as its system acetylated α-tubulin. Kind of data set: α-Tubulin acetylation studies in HEK293 cells. The class given is cell-based. The settings on record: tested at 0.01, 0.1, 1, and 10 μM. In a few lines:
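HEK293 cells plated 24 h ahead and treated at 70% confluency with 10 nM–10 µM. Lysed in MPER with protease inhibitors; 2 µg protein boiled, run on 12% gel, transferred to PVDF. Blocked in 5% milk/TBST; anti-acetyl-tubulin 1:3000 overnight at 4 °C, then HRP secondary 1:5000; ECL. Reprobed for total α-tubulin at 1:1000. Densitometric ratio normalized to 10 µM reference HDAC6 inhibitor; n = 3–4; one-way ANOVA vs vehicle.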

For a further data set, the system named is class IIa isoforms. Kind of data set: HDAC1–11 enzyme assays. Format: biochemical, human. The settings on record: Figure 2b and c. In a few lines:
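Human full-length recombinant HDAC4, 5, 7 and 9 with fluorogenic Ac-LGK(TFA)-AMC substrate. Enzyme–compound preincubation 5–10 min, then 2 h at 30 °C. Developer added; fluorescence read at plateau. 10-dose, 3-fold dilutions from 30 µM, in duplicate. IC50 from sigmoidal fit.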

In another data set the test system is MDR1 (P-gp). Kind of data set: Permeability studies in MDCK-MDR1 cells. Format: in vitro ADME. The settings on record: dog, MDCK-MDR1, efflux ratio, MDCK-MDR1 cell line.
The subject of another data set is MDR1. Kind of data set: Permeability studies in MDCK-MDR1 cells. The class given is in vitro ADME. The following applies: dog, MDCK-MDR1.
Data set [2] concerns the target T1, HDAC6 (Homo sapiens, UniProt Q9UBN7).
T1 sequence (Q9UBN7 1-1215): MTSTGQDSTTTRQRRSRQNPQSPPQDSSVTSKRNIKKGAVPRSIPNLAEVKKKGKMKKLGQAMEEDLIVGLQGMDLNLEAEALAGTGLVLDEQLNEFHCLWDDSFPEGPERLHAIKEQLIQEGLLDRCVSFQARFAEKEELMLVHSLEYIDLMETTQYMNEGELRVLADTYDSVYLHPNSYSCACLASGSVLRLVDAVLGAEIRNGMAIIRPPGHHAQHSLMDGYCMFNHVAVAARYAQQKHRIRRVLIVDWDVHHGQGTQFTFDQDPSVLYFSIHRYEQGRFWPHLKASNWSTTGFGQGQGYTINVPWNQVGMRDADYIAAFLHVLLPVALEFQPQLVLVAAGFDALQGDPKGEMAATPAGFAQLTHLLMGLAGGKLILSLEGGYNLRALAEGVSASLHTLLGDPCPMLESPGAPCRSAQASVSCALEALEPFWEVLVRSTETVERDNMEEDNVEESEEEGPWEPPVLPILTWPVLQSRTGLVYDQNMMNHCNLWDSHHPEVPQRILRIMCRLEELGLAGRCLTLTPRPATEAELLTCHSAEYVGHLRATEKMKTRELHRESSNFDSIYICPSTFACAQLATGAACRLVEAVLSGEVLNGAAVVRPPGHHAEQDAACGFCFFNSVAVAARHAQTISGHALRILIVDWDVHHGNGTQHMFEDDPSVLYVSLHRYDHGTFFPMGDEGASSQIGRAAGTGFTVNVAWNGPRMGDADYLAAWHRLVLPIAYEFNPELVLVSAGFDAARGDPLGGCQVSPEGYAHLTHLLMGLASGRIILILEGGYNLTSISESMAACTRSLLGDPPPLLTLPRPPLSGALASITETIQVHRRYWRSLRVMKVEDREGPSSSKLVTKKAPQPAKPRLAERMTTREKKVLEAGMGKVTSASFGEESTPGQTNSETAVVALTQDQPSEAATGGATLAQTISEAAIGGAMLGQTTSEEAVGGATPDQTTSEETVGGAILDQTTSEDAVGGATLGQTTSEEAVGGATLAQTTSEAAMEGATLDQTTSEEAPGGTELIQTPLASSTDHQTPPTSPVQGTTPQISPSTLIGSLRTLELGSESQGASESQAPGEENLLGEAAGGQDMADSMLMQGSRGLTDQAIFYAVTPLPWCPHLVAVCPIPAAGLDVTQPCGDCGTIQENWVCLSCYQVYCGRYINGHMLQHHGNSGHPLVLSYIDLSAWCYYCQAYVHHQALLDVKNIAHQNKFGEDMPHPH
Kind of data set: HDAC1–11 enzyme assays. The following applies: for HDAC6 activity (in words): Figure 1a, compared with phenylhydroxamate 1. The class given is biochemical.

In data set [3] the test system is HDAC6. The settings on record: cited from earlier work; for activity against HDAC6 (in words) / selectivity over HDAC1 (in words): Figure 1a.
Data set [4] in a line: Brain/plasma pilot PK studies of TubA. Format: in vivo. The settings on record: IV administration, WT mice.
For data set [5] the following is noted: cited from earlier work.
Data set [6] deals with acetylated α-tubulin. Nature of the data set: α-Tubulin acetylation in N2a cells. The class given is cell-based. The settings on record: compared to vehicle.
For another data set, the system named is acetylated histone 3. Nature of the data set: Histone acetylation in N2a cells. Format: cell-based. The settings on record: compared to vehicle. A digest of the protocol: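 N2a cells treated at 1 µM or 10 nM; reference HDAC inhibitors served as positive controls. Histones extracted by kit; protein by micro BCA. Samples denatured in reducing buffer at 95 °C for 5 min and blotted to PVDF. Blocked in 5% BSA/TBST 1 h at RT; primaries overnight: acetyl-H3 K9+K14 1:1000, histone 4 1:1000. Ratios normalized to vehicle; n = 4; one-way ANOVA vs vehicle.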

For orientation: efflux ratio means a quotient of directional permeabilities that is used to spot active efflux. For the compound `O=C(NO)c1ccc(Cn2cccn2)cc1` [Compound 6, 4-(1-Pyrazolylmethyl)-N-hydroxybenzamide], in the data set with MDCK-MDR1 cell line, the “Papp(A−B)” value is 7.35 10^−6, cm/s; the “Papp(B−A)” value is 5.24 10^−6, cm/s; the efflux ratio was found to be 0.70. Also, the “concentration at which acetylated α-tubulin levels are elevated” value (“concentration” for short) in the data set with acetylated α-tubulin [1] came out at 10 µM.

Broadly, the Papp A→B is how fast a substance crosses the layer from the apical side. A low value points to slow passage. As a reminder, the Papp B→A is how fast a substance crosses the layer from the basolateral side. For the compound `Cc1nc2ccccc2n1Cc1ccc(C(=O)NO)cc1F` [Compound 9, 3-Fluoro-N-hydroxy-4-[(2-methyl-1-benzimidazolyl)methyl]-benzamide], in the data set with class IIa isoforms, the “activity against the class IIa isoforms (in words)” value is “strong activity”. The efflux ratio with MDCK-MDR1 cell line is 4.23. Besides, the efflux ratio at 2 h in the data set with MDR1 (P-gp) is over 2.5. In the data set on MDR1, the Papp A→B at 2 h was determined as 3.89 ×10⁻⁶ cm/s and the Papp B→A at 2 h was determined as 13.2 ×10⁻⁶ cm/s.

Consider `O=C(NO)c1ccc(CN2CCCC2)cc1` [Compound 3, N-Hydroxy-4-(pyrrolidin-1-ylmethyl)benzamide], for which the “HDAC6 activity (in words)” value on HDAC6 [2] is reported as “reduced HDAC6 activity”.

Take `O=C(NO)c1ccc(CN2CCc3ccc(F)cc32)cc1` [Compound 11, 4-[(6-Fluoroindolin-1-yl)methyl]-N-hydroxybenzamide]: the efflux ratio with MDCK-MDR1 cell line is recorded as 1.05. Further, the efflux ratio at 2 h with MDR1 (P-gp) is under 1. Moreover, in the data set with MDR1, the Papp A→B at 2 h stood at 10.5 ×10⁻⁶ cm/s and the Papp B→A at 2 h is 11.1 ×10⁻⁶ cm/s. Besides, the “concentration” value in the data set on acetylated α-tubulin [1] amounted to 1 µM.

Usually IC50 stands for the concentration needed to halve the response being measured. Regarding `O=C(NO)c1ccccc1` [Compound 1, phenylhydroxamate, reference compound], the “selectivity over class I HDACs” value in the data set with HDAC6 [3] is “more than 10 fold”. Further, the IC50 in the data set with HDAC6 [3] (read-out: IC50 against HDAC6) is 115 nM.

With `CCN(CC)Cc1ccc(C(=O)NO)cc1` [Compound 2, 4-[(Diethylamino)methyl]-N-hydroxybenzamide], on HDAC6 [2], the “HDAC6 activity (in words)” value is “reduced HDAC6 activity”.

Consider `CN1CCc2c(c3ccccc3n2Cc2ccc(C(=O)NO)cc2)C1` [TubA, tubastatin A, reference compound], for which, at HDAC6 [2] (Figure 2b and c), the “selectivity against HDAC8 (in words)” value is recorded as “poorer selectivity”; the “selectivity against the class I HDACs 1, 2, and 3 (in words)” value is given as “high selectivity”. Moreover, in the data set with MDCK-MDR1 cell line, the efflux ratio was found to be 9.83. In the data set with MDR1, this compound displayed an apical-to-basolateral permeability (Papp A→B) at 2 h of 2 ×10⁻⁶ cm/s and a Papp B→A at 2 h of 19.7 ×10⁻⁶ cm/s. In addition, the brain/plasma ratio in data set [4] (8 min) stood at 0.15. Moreover, in data set [4] (60 min), the brain/plasma ratio is recorded as 0.86. In [5], the AUCbrain/AUCplasma is on record as 0.18.

`Cn1c(NCc2ccc(C(=O)NO)cc2)nc2ccccc21` [Compound 12, N-Hydroxy-4-[[(1-methyl-1H-benz[d]imidazol-2-yl)amino]-methyl]benzamide]: the efflux ratio in the data set on MDCK-MDR1 cell line stood at 2.95. Besides, in the data set on MDR1 (P-gp), the efflux ratio at 2 h is over 2.5. Also, in the data set on MDR1, the Papp A→B at 2 h is 0.66 ×10⁻⁶ cm/s and the Papp B→A at 2 h turned out to be 2.05 ×10⁻⁶ cm/s.

With `O=C(NO)c1ccc(Cn2cccc2)cc1` [Compound 4, 4-(1-Pyrrolylmethyl)-N-hydroxybenzamide], in the data set with HDAC6 [3], the “activity against HDAC6 (in words)” value is “nanomolar activity” and the “selectivity over HDAC1 (in words)” value is reported as “high selectivity”.

With `O=C(NO)c1ccc(CN2CCc3ccc(Cl)cc32)cc1` [Compound 10, 4-[(6-Chloroindolin-1-yl)methyl]-N-hydroxybenzamide], the efflux ratio with MDCK-MDR1 cell line was found to be 0.62. Moreover, the efflux ratio at 2 h in the data set with MDR1 (P-gp) was under 1. In the data set with MDR1, the Papp A→B at 2 h is 9.14 ×10⁻⁶ cm/s and the Papp B→A at 2 h stood at 5.54 ×10⁻⁶ cm/s. Besides, the “concentration” value in the data set with acetylated α-tubulin [1] came to 1 µM.

As to `O=C(NO)c1ccc(Cn2ccc3ccccc32)cc1` [Compound 5, 4-(1-Indolylmethyl)-N-hydroxybenzamide], in the data set with HDAC6 [3], the “activity against HDAC6 (in words)” value is on record as “nanomolar activity” and the “selectivity over HDAC1 (in words)” value is “high selectivity”.

As for `CC(/C=C/C(=O)NO)=C\[C@@H](C)C(=O)c1ccc(N(C)C)cc1` [TSA, Trichostatin A, reference compound], the “ratio of acetylated α-tubulin to α-tubulin” value with acetylated α-tubulin [6] is “increased levels of both acetylated α-tubulin and acetylated histone H3 significantly”. Besides, in the data set with acetylated histone 3, the “levels of acetylated histone 3 to histone 4” value was “increased levels of both acetylated α-tubulin and acetylated histone H3 significantly”.

In the case of `Cc1nc2ccc(F)cc2n1Cc1ccc(C(=O)NO)cc1` [Compound 8, 4-[(6-Fluoro-2-methyl-1-benzimidazolyl)methyl]-N-hydroxybenzamide], the “activity against the class IIa isoforms (in words)” value in the data set on class IIa isoforms is “strong activity”. The efflux ratio with MDCK-MDR1 cell line was determined as 3.23. In the data set on MDR1 (P-gp), the efflux ratio at 2 h is over 2.5. Also, in the data set with MDR1, the Papp A→B at 2 h was 4.44 ×10⁻⁶ cm/s and the Papp B→A at 2 h amounted to 13.4 ×10⁻⁶ cm/s.

As to `CN(C)c1ccc(Cc2ccc(C(=O)NO)cc2)cc1` [Compound 7, 4-[4-(Dimethylamino)benzyl]-N-hydroxybenzamide], the efflux ratio in the data set with MDCK-MDR1 cell line came to 0.63. For the same compound, the efflux ratio at 2 h in the data set on MDR1 (P-gp) was under 1. In the data set on MDR1, the Papp A→B at 2 h came out at 17.6 ×10⁻⁶ cm/s and the apparent permeability from basolateral to apical (Papp B→A) at 2 h was 11 ×10⁻⁶ cm/s. Further, in the data set with acetylated α-tubulin [1], the “concentration” value was determined as 10 µM.
